Data set [1] has as its target T1, Nonstructural protein 5A (Hepatitis C virus) (UniProt Q5L478).
T1 sequence (whole entry): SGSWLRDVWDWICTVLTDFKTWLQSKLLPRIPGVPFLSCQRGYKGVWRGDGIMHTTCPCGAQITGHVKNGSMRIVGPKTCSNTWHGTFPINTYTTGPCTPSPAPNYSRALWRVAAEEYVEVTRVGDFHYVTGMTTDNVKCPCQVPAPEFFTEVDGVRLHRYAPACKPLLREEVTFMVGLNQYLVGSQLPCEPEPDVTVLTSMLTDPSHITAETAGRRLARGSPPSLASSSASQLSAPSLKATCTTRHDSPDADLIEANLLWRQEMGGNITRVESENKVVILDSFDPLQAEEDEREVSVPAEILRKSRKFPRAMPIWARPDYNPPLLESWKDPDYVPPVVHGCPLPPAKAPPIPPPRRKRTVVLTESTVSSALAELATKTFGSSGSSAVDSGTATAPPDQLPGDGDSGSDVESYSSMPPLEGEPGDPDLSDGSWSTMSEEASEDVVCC
The data set can be described thus: Inhibition of NS5A M28T mutant in HuH7 cell infected HCV genotype 1a H77 assessed as decrease in viral replication after 4 days by luciferase reporter gene assay relative to wild type protein. The settings on record: Hepatitis C virus (isolate H77). The procedure, abridged: (§1)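 Stable subgenomic luciferase replicons in Huh-7 cells: genotype 1a-H77 carrying NS5A substitutions M28T, Q30E, Q30R, Y93C, Y93H or Y93N, tested alongside the wild-type replicon. Cells are incubated 4 days with compound in DMEM with 5% FBS. Luciferase read-out, EC50 by 4-parameter logistic fit, and fold change versus wild type.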
Background: Reporter assays use an easily measured gene product as a stand-in for the process of interest.

For data set [2], the target named is T1, Nonstructural protein 5A (Hepatitis C virus). The experiment in a line: Inhibition of NS5A Q30E mutant in HuH7 cell infected HCV genotype 1a H77 assessed as decrease in viral replication after 4 days by luciferase reporter gene assay relative to wild type protein. The settings on record: Hepatitis C virus (isolate H77). The method in brief:
as §1

Data set [3] has the same target. The data set can be described thus: Inhibition of NS5A Q30R mutant in HuH7 cell infected HCV genotype 1a H77 assessed as decrease in viral replication after 4 days by luciferase reporter gene assay relative to wild type protein. To be noted: Hepatitis C virus (isolate H77). The method in brief: as §1
The subject of data set [4] is T2, Nonstructural protein 5A (Hepatitis C virus), Q5L478 [Y93C].
T2 sequence (whole entry): T1 sequence (whole entry) with Y93C
The data set can be described thus: Inhibition of NS5A Y93C mutant in HuH7 cell infected HCV genotype 1a H77 assessed as decrease in viral replication after 4 days by luciferase reporter gene assay relative to wild type protein. To be noted: Hepatitis C virus (isolate H77). The method in brief: as §1

Data set [5] has as its system T3, Nonstructural protein 5A (Hepatitis C virus), Q5L478 [Y93H].
T3 sequence (whole entry): T1 sequence (whole entry) with Y93H
The data set can be described thus: Inhibition of NS5A Y93H mutant in HuH7 cell infected HCV genotype 1a H77 assessed as decrease in viral replication after 4 days by luciferase reporter gene assay relative to wild type protein. The settings on record: Hepatitis C virus (isolate H77). The procedure, abridged:
as §1

In data set [6] the test system is T4, Nonstructural protein 5A (Hepatitis C virus), Q5L478 [Y93N].
T4 sequence (whole entry): T1 sequence (whole entry) with Y93N
The data set can be described thus: Inhibition of NS5A Y93N mutant in HuH7 cell infected HCV genotype 1a H77 assessed as decrease in viral replication after 4 days by luciferase reporter gene assay relative to wild type protein. To be noted: Hepatitis C virus (isolate H77). The method in brief: as §1

The subject of data set [7] is T3, Nonstructural protein 5A (Hepatitis C virus), Q5L478 [Y93H]. The data set can be described thus: Inhibition of NS5A Y93H mutant in HuH7 cell infected HCV genotype 1b Con1 assessed as decrease in viral replication after 4 days by luciferase reporter gene assay relative to wild type protein. The settings on record: Hepatitis C virus (isolate Con1). The method in brief: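 Stable subgenomic luciferase replicons in Huh-7 cells: genotype 1b-Con1 carrying NS5A Y93H or Y93N, tested alongside the wild-type replicon. Cells are incubated 4 days with compound in DMEM with 5% FBS. Luciferase read-out, EC50 from a 4-parameter logistic fit, expressed as fold change versus wild type.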

A short description of data set [8]: Volume of distribution at steady state during terminal phase in mouse at 5 mg/kg, iv by LC-MS method. Type of data set: ADME, organism-based. To be noted: in vivo, read-out: Vbeta.
Data set [9] is described as follows: Volume of distribution at steady state in mouse at 5 mg/kg, iv by LC-MS method. Type of data set: ADME, organism-based. To be noted: in vivo, read-out: Vdss.
A short description of data set [10]: AUC (0 to infinity) in mouse at 5 mg/kg, iv by LC-MS method. Type of data set: ADME, organism-based. Also noted: dose 5 mg/kg, time infinity, route intravenous. The settings on record: in vivo.
Data set [11] in a line: Tmax in mouse at 5 mg/kg, po by LC-MS method. Type of data set: ADME, organism-based. The settings on record: in vivo.
A short description of data set [12]: AUC (0 to infinity) in mouse at 5 mg/kg, po by LC-MS method. Type of data set: ADME, organism-based. On the set-up: dose 5 mg/kg, route oral, time infinity. To be noted: in vivo.
Data set [13] in a line: Lipophilicity, log D of the compound by HPLC method. Type of data set: physicochemical.
Data set [14] is described as follows: Permeability of the compound by PAMPA. Type of data set: ADME. To be noted: read-out: permeability. (In general: In PAMPA a lipid-coated filter parts donor from acceptor wells.)
A short description of data set [15]: Solubility of the compound by CLND method. Type of data set: physicochemical.
Data set [16] is described as follows: Intrinsic clearance in human microsomes. Type of data set: ADME, Microsome.
Data set [17] is described as follows: Intrinsic clearance in rat microsomes. Type of data set: ADME, Microsome.

Substitutions are numbered along the chain they refer to. In brackets after ≈: the same amount, converted by molar mass.

In general, AUC(0-inf) refers to the area under the concentration-time curve extrapolated to infinity. High values mean high exposure, low ones low exposure. What is called Tmax is the time from dosing to the highest level. A word on the logD: it is the decadic logarithm of the distribution of all forms, ionised or not, between an organic phase and buffer at a given pH. For orientation: kinetic solubility means the concentration staying in solution when a stock, usually in DMSO, is diluted into the medium. One may read the CLint scaled as the rate of metabolic loss divided by the concentration. A low value points to greater metabolic stability.

Regarding `COC(=O)N[C@H](C(=O)N1CCC[C@H]1c1nc2ccc([C@H]3CC[C@H](c4ccc5nc([C@@H]6CCCN6C(=O)[C@@H](NC(=O)OC)C(C)C)[nH]c5c4)N3c3ccc(C(C)(C)C)cc3)cc2[nH]1)C(C)C`, the fold change (FC) stood at 4 in data set [1]; 61 in [2]; 14 in data set [3]; 7 in data set [4]; 216 in data set [5]; 510 in data set [6]. In data set [7], the fold change (FC) was 2. The values for the Vd in data set [8] and in [9] were 1.11 L/kg and 0.65 L/kg, respectively. Further, the figures for the AUC(0-inf) in [10] and in data set [12] were 13100 ng·h/mL and 1390 ng·h/mL, respectively. Moreover, the time to peak (Tmax) in [11] came out at 1.67 h. Also, in [13], the logD came out at 5.3. In addition, the Papp in [14] came to 0.14 ×10⁻⁶ cm/s. The compound further had a solubility (kinetic) in data set [15] of 1.6 µM (≈ 1.42 µg/mL). Besides, the intrinsic clearance (CLint scaled) is 122 mL/min/kg in [16] and 167 mL/min/kg in [17].

(Values after ChEMBL document CHEMBL4177761, “Highlights of the Structure-Activity Relationships of Benzimidazole Linked Pyrrolidines Leading to the Discovery of the Hepatitis C Virus NS5A Inhibitor Pibrentasvir (ABT-530)” (J Med Chem, 2018).)
